{"source": "ChEMBL document CHEMBL1154866", "about": "“Lanostane triterpenes from the fruiting bodies of Ganoderma lucidum and their inhibitory effects on adipocyte differentiation in 3T3-L1 Cells” (J Nat Prod, 2010)", "key": {"3T3-L1 [1]": {"test_system": "3T3-L1", "assay": "Cytotoxicity against mouse 3T3L1 cells at 40 ug/ml after 2 days by MTT assay", "type": "cell-based", "settings": "3t3-l1, 48 h", "in_short": "(§1)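 3T3-L1 preadipocytes seeded at 1 × 10^4 cells/well in DMEM + 10% bovine calf serum, 37 °C, 5% CO2. After 24 h, vehicle or sample (10 to 80 µg/mL) added in serum-free DMEM. After a further 24 h, MTT added for 2 h. Formazan dissolved in DMSO, OD read at 570 nm.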"}, "3T3-L1 [2]": {"test_system": "3T3-L1", "assay": "Cytotoxicity against mouse 3T3L1 cells at 80 ug/ml after 2 days by MTT assay", "type": "cell-based", "settings": "3t3-l1, 48 h", "in_short": "as §1"}, "3T3-L1 [3]": {"test_system": "3T3-L1", "assay": "Inhibition of adipocytes differentiation in mouse 3T3L1 cells assessed as lipid accumulation at 40 ug/ml after 8 days by Oil red O staining relative to control", "type": "functional", "settings": "3T3-L1, 192 h", "in_short": "(§2)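 Differentiation induced 2 days post-confluence with DEX, 0.5 mM IBMX and insulin in DMEM/10% FBS for 2 days, then DMEM/FBS/insulin refreshed every 2 days. Sample added every 2 days for 8 days (40 µg/mL, or 5–40 µg/mL series). Day 8: PBS wash, 4% formaldehyde fixation, oil red O 30 min, dye eluted with 2-propanol, A510 versus untreated control. Mean ± SD, n=3.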"}, "[4]": {"biological_target": "T1, Glycerol-3-phosphate dehydrogenase [NAD(+)], cytoplasmic (Mus musculus) (UniProt P13707)", "T1 sequence (whole entry)": "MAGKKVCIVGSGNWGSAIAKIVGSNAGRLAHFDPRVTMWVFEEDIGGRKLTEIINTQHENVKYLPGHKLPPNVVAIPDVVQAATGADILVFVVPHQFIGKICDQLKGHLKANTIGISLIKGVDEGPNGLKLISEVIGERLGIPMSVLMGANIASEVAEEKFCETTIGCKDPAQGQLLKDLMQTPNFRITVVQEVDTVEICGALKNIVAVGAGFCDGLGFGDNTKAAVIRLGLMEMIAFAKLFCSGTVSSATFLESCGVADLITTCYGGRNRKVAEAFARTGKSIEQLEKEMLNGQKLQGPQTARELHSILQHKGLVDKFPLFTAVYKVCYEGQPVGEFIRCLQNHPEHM", "assay": "Inhibition of GPDH in mouse 3T3L1 cells assessed as reduction of NADH oxidation rate at 40 ug/ml", "type": "cell-based", "parameters": "scale not given: the % may be the effect or the level left", "settings": "3T3-L1", "in_short": "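Preadipocytes kept in DMEM/10% BCS; induced 2 days post-confluence with DEX, 0.5 mM IBMX and insulin in DMEM/10% FBS, then DMEM/FBS/insulin. Treated every 2 days (5–40 µg/mL) to day 8. Cells collected in extraction buffer and spun 12 000 rpm, 5 min, 4 °C. Supernatant A340 decline over 5 min gives NADH oxidation with dihydroxyacetone phosphate, as units per mg protein (Bradford). Mean ± SD, n=3.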"}, "3T3-L1 [5]": {"test_system": "3T3-L1", "assay": "Inhibition of adipocytes differentiation in mouse 3T3L1 cells assessed as lipid accumulation at 5 to 40 ug/ml after 8 days by Oil red O staining relative to control", "type": "functional", "in_short": "as §2"}, "3T3-L1 [6]": {"test_system": "3T3-L1", "assay": "Inhibition of adipocytes differentiation in mouse 3T3L1 cells assessed as lipid accumulation after 8 days by Oil red O staining relative to control", "type": "functional, cell-based", "in_short": "as §2"}}, "data": [{"smiles": "CCCCOC(=O)C(C)CC(=O)C[C@@H](C)[C@H]1C[C@H](O)[C@@]2(C)C3=C(C(=O)C[C@]12C)[C@@]1(C)CCC(=O)C(C)(C)[C@@H]1C[C@@H]3O", "note": "(some centres undefined) [BUTYL GANODERATE A]", "values": [{"measurement": "Activity", "setting": "3T3-L1 [1]", "result": "Non-toxic"}, {"measurement": "Activity", "setting": "3T3-L1 [2]", "result": "Toxic"}, {"measurement": "inhibition at 40 µg/mL", "setting": "3T3-L1 [3]", "result": 22, "unit": "%"}]}, {"smiles": "CCCCOC(=O)[C@H](C)CC(=O)C[C@@H](C)[C@H]1CC(=O)[C@@]2(C)C3=C(C(=O)C[C@]12C)[C@@]1(C)CC[C@H](O)C(C)(C)[C@@H]1C[C@@H]3O", "note": "[BUTYL GANODERATE B]", "values": [{"measurement": "Activity", "setting": "3T3-L1 [1]", "result": "Non-toxic"}, {"measurement": "inhibition at 40 µg/mL", "setting": "3T3-L1 [3]", "result": 22, "unit": "%"}]}, {"smiles": "CCCCOC(=O)CC[C@@H](C)[C@H]1CC(=O)[C@@]2(C)C3=C(C(=O)C[C@]12C)[C@@]1(C)CCC(=O)C(C)(C)[C@@H]1C[C@@H]3O", "note": "[BUTYL LUCIDENATE A]", "values": [{"measurement": "Activity", "setting": "3T3-L1 [1]", "result": "Non-toxic"}, {"measurement": "Activity", "setting": "3T3-L1 [2]", "result": "Toxic"}, {"measurement": "inhibition at 40 µg/mL", "setting": "3T3-L1 [3]", "result": 22, "unit": "%"}]}, {"smiles": "CCCCOC(=O)CC[C@@H](C)[C@H]1CC(=O)[C@@]2(C)C3=C(C(=O)C[C@]12C)[C@@]1(C)CC[C@H](O)C(C)(C)[C@@H]1C[C@@H]3O", "note": "[BUTYL LUCIDENATE N]", "values": [{"measurement": "Activity", "setting": "3T3-L1 [1]", "result": "Non-toxic"}, {"measurement": "inhibition at 40 µg/mL", "setting": "3T3-L1 [3]", "result": 56, "unit": "%"}, {"measurement": "Activity", "setting": "[4]", "result": "> 80", "unit": "%"}, {"measurement": "inhibition (INH)", "setting": "3T3-L1 [5]", "result": 56, "unit": "%"}, {"measurement": "inhibition", "setting": "3T3-L1 [6]", "result": "Dose-dependent effect"}]}, {"smiles": "C[C@H](CC(=O)C[C@@H](C)[C@H]1C[C@H](O)[C@@]2(C)C3=C(C(=O)C[C@]12C)[C@@]1(C)CCC(=O)C(C)(C)[C@@H]1C[C@@H]3O)C(=O)O", "note": "[GANODERIC ACID A]", "values": [{"measurement": "Activity", "setting": "3T3-L1 [1]", "result": "Non-toxic"}, {"measurement": "inhibition at 40 µg/mL", "setting": "3T3-L1 [3]", "result": 22, "unit": "%"}]}, {"smiles": "CC(CC(=O)C[C@@H](C)[C@H]1CC(=O)[C@@]2(C)C3=C(C(=O)C[C@]12C)[C@@]1(C)CC[C@H](O)C(C)(C)[C@@H]1C[C@@H]3O)C(=O)O", "note": "(some centres undefined) [GANODERIC ACID B]", "values": [{"measurement": "Activity", "setting": "3T3-L1 [1]", "result": "Non-toxic"}, {"measurement": "inhibition at 40 µg/mL", "setting": "3T3-L1 [3]", "result": 22, "unit": "%"}]}, {"smiles": "C[C@H](CC(=O)C[C@@H](C)[C@H]1CC(=O)[C@@]2(C)C3=C(C(=O)C[C@]12C)[C@@]1(C)CCC(=O)C(C)(C)[C@@H]1CC3=O)C(=O)O", "note": "[GANODERIC ACID E]", "values": [{"measurement": "Activity", "setting": "3T3-L1 [1]", "result": "Non-toxic"}, {"measurement": "inhibition at 40 µg/mL", "setting": "3T3-L1 [3]", "result": 22, "unit": "%"}]}, {"smiles": "CC(CC(=O)C[C@@H](C)[C@H]1C[C@H](O)[C@@]2(C)C3=C(C(=O)C[C@]12C)[C@@]1(C)CCC(=O)C(C)(C)[C@@H]1CC3)C(=O)O", "note": "(some centres undefined) [GANOLUCIDIC ACID A]", "values": [{"measurement": "Activity", "setting": "3T3-L1 [1]", "result": "Non-toxic"}, {"measurement": "Activity", "setting": "3T3-L1 [2]", "result": "Toxic"}, {"measurement": "inhibition at 40 µg/mL", "setting": "3T3-L1 [3]", "result": 22, "unit": "%"}]}, {"smiles": "C[C@H](CCC(=O)O)[C@H]1CC(=O)[C@@]2(C)C3=C(C(=O)C[C@]12C)[C@@]1(C)CC[C@H](O)C(C)(C)[C@@H]1C[C@@H]3O", "note": "[LUCIDENIC ACID N]", "values": [{"measurement": "Activity", "setting": "3T3-L1 [1]", "result": "Non-toxic"}, {"measurement": "inhibition at 40 µg/mL", "setting": "3T3-L1 [3]", "result": 22, "unit": "%"}]}, {"smiles": "COC(=O)C(C)CC(=O)C[C@@H](C)[C@H]1C[C@H](O)[C@@]2(C)C3=C(C(=O)C[C@]12C)[C@@]1(C)CCC(=O)C(C)(C)[C@@H]1C[C@@H]3O", "note": "(some centres undefined) [METHYL GANODERATE A]", "values": [{"measurement": "Activity", "setting": "3T3-L1 [1]", "result": "Non-toxic"}, {"measurement": "Activity", "setting": "3T3-L1 [2]", "result": "Toxic"}, {"measurement": "inhibition at 40 µg/mL", "setting": "3T3-L1 [3]", "result": 22, "unit": "%"}]}, {"smiles": "COC(=O)C(C)CC(=O)C[C@@H](C)[C@H]1CC(=O)[C@@]2(C)C3=C(C(=O)C[C@]12C)[C@@]1(C)CC[C@H](O)C(C)(C)[C@@H]1C[C@@H]3O", "note": "(some centres undefined) [METHYL GANODERATE B]", "values": [{"measurement": "Activity", "setting": "3T3-L1 [1]", "result": "Non-toxic"}, {"measurement": "inhibition at 40 µg/mL", "setting": "3T3-L1 [3]", "result": 22, "unit": "%"}]}, {"smiles": "COC(=O)C(C)CC(=O)C[C@@H](C)[C@H]1CC(=O)[C@@]2(C)C3=C(C(=O)C[C@]12C)[C@@]1(C)CCC(=O)C(C)(C)[C@@H]1C[C@@H]3O", "note": "(some centres undefined) [METHYL GANODERATE D]", "values": [{"measurement": "Activity", "setting": "3T3-L1 [1]", "result": "Non-toxic"}, {"measurement": "inhibition at 40 µg/mL", "setting": "3T3-L1 [3]", "result": 22, "unit": "%"}]}, {"smiles": "COC(=O)C(C)CC(=O)C[C@@H](C)[C@H]1CC(=O)[C@@]2(C)C3=C(C(=O)C[C@]12C)[C@@]1(C)CCC(=O)C(C)(C)[C@@H]1CC3=O", "note": "(some centres undefined) [METHYL GANODERATE E]", "values": [{"measurement": "Activity", "setting": "3T3-L1 [1]", "result": "Non-toxic"}, {"measurement": "inhibition at 40 µg/mL", "setting": "3T3-L1 [3]", "result": 22, "unit": "%"}]}, {"smiles": "COC(=O)C(C)CC(=O)C[C@@H](C)[C@H]1CC(=O)[C@@]2(C)C3=C(C(=O)[C@@H](OC(C)=O)[C@]12C)[C@@]1(C)CC[C@H](O)C(C)(C)[C@@H]1CC3=O", "note": "(some centres undefined) [METHYL GANODERATE H]", "values": [{"measurement": "Activity", "setting": "3T3-L1 [1]", "result": "Non-toxic"}, {"measurement": "inhibition at 40 µg/mL", "setting": "3T3-L1 [3]", "result": 22, "unit": "%"}]}, {"smiles": "COC(=O)CC[C@@H](C)[C@H]1CC(=O)[C@@]2(C)C3=C(C(=O)C[C@]12C)[C@@]1(C)CCC(=O)C(C)(C)[C@@H]1C[C@@H]3O", "note": "[METHYL LUCIDENATE A]", "values": [{"measurement": "Activity", "setting": "3T3-L1 [1]", "result": "Non-toxic"}, {"measurement": "Activity", "setting": "3T3-L1 [2]", "result": "Toxic"}, {"measurement": "inhibition at 40 µg/mL", "setting": "3T3-L1 [3]", "result": 22, "unit": "%"}]}, {"smiles": "COC(=O)CC[C@@H](C)[C@H]1CC(=O)[C@@]2(C)C3=C(C(=O)[C@@H](OC(C)=O)[C@]12C)[C@@]1(C)CC[C@H](O)C(C)(C)[C@@H]1CC3=O", "note": "[METHYL LUCIDENATE E2]", "values": [{"measurement": "Activity", "setting": "3T3-L1 [1]", "result": "Non-toxic"}, {"measurement": "inhibition at 40 µg/mL", "setting": "3T3-L1 [3]", "result": 22, "unit": "%"}]}, {"smiles": "COC(=O)CC[C@@H](C)[C@H]1CC(=O)[C@@]2(C)C3=C(C(=O)C[C@]12C)[C@@]1(C)CCC(=O)C(C)(C)[C@@H]1CC3=O", "note": "[METHYL LUCIDENATE F]", "values": [{"measurement": "Activity", "setting": "3T3-L1 [1]", "result": "Non-toxic"}, {"measurement": "inhibition at 40 µg/mL", "setting": "3T3-L1 [3]", "result": 22, "unit": "%"}]}, {"smiles": "COC(=O)CC[C@@H](C)[C@H]1CC(=O)[C@@]2(C)C3=C(C(=O)[C@@H](OC(C)=O)[C@]12C)[C@@]1(C)CC[C@H](O)C(C)(C)[C@@H]1C[C@@H]3O", "note": "[METHYL LUCIDENATE P]", "values": [{"measurement": "Activity", "setting": "3T3-L1 [1]", "result": "Non-toxic"}, {"measurement": "inhibition at 40 µg/mL", "setting": "3T3-L1 [3]", "result": 22, "unit": "%"}]}]}
